From paper PMC8635173 (Chemical Science, 2021)
Read-outs that look alike come from different tables or passages of the source.

Experiments:
[1] = test system: MDA-MB-231 triple-negative breast cancer carcinoma; experiment: Anti-proliferative NBB assay; format: cell-based, human; conditions: read-out: IC50 MDA-MB-231; 72 h
[2] = test system: NCI-H460 cells; experiment: γ-H2AX immunofluorescence staining; format: cell-based, human; conditions: 10 µM, 24 h post-treatment
[3] = test system: NCI-H460 non-small cell lung carcinoma; experiment: Anti-proliferative NBB assay; format: cell-based, human; conditions: read-out: IC50 NCI-H460; 72 h
[4] = test system: NCI-H460 cells; experiment: Annexin V-FITC/PI double staining, flow cytometry; format: cell-based, human; conditions: 20 µM, 72 h
[5] = test system: LC3 (LC3-II); experiment: Immunoblotting of autophagy marker LC3; format: cell-based, human; conditions: Western blotting; 1a 0-30 µM 6 h or 10 µM 6-24 h; cisplatin 0-20 µM 6 h
[6] = test system: A2780 ovarian carcinoma; experiment: Anti-proliferative NBB assay; format: cell-based, human; conditions: read-out: IC50 A2780; 72 h
[7] = test system: NCI-H460 cells; experiment: Cell cycle analysis by flow cytometry; format: cell-based, human; conditions: 10 µM
[8] = test system: NCI-H460 cells; experiment: Mitochondrial depolarization assay; format: cell-based, human; conditions: 10 µM, 24 h, relative to vehicle
[9] = test system: CCD-19Lu normal lung fibroblast; experiment: Anti-proliferative NBB assay; format: cell-based, human; conditions: read-out: IC50 CCD-19Lu; 72 h
[10] = test system: PLC primary liver carcinoma; experiment: Anti-proliferative NBB assay; format: cell-based, human; conditions: read-out: IC50 PLC; 72 h
[11] = test system: HCT116 colorectal carcinoma; experiment: Anti-proliferative NBB assay; format: cell-based, human; conditions: read-out: IC50 HCT116; 72 h
[12] = test system: NCI-H460 cells; experiment: Lysosomal integrity; format: cell-based, human; conditions: 10 µM, 24 h
Method in brief: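 NCI-H460 cells were exposed to test compound (10 μM) for 24 h and then stained. Stains were acridine orange (10 μM), LysoTracker Deep Red with MitoTracker Green (50 nM), and pepstatin A–BODIPY FL conjugate (1 μM) co-stained with LysoTracker Deep Red. Imaging was by confocal microscopy, checking vesicular staining loss and cytosolic probe leakage against vehicle.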

[13] = test system: NCI-H460 cells; experiment: Cellular uptake of platinum by ICP-MS; format: cell-based, human; conditions: for decrease in Pt levels in cells: 2 h treatment
[14] = In vivo systemic toxicity; parameters: species or system nude mouse
Method in brief: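 Tumour-bearing nude mice (n = 6) received test compound (25 mg kg⁻¹ i.v.) or PBS vehicle for 14 days. Body weight was tracked throughout. At day 14, major organs were harvested for H&E histology, and blood was analysed for ALT and creatinine.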

[15] = test system: DNA duplex bearing cytosine–cytosine (CC) mismatched base pairs; experiment: DNA binding affinity by ITC
[16] = test system: NCI-H460 lung cancer xenografts; experiment: In vivo anti-tumor study; parameters: species or system nude mouse; conditions: 1a 25 mg kg^−1 i.v., 14 days
Method in brief: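 Nude mice bearing NCI-H460 xenografts were randomised into groups (n = 6). Groups received test compound (25 mg kg⁻¹) or PBS vehicle i.v. for 14 days; cisplatin (1.5 mg kg⁻¹ i.v.) on a similar regimen served as positive control. Tumour volume was tracked. Dissected tumours were weighed and examined by H&E and Ki-67 immunohistochemistry. Data are given as mean ± standard error.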

[17] = test system: β-glucosidase (from almonds); experiment: Enzymatic cleavage of the glycosidic linkage, UPLC/MS; format: in vitro ADME
Method in brief: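 Test compound incubated with almond β-glucosidase (0.5 U mL⁻¹) in PBS pH 5.8 at 37 °C for up to 24 h. Enzyme-free controls were run in PBS pH 5.8 and pH 7.4. Release of the deglycosylated aglycone was followed over time by UPLC/MS peak tracking (retention time and m/z).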

[18] = test system: NCI-H460 cancer cells and CCD-19Lu normal fibroblast cells; experiment: Comparative cellular uptake, cancer versus normal cells, ICP-MS; format: cell-based, human
[19] = biological target: guanine–cytosine (GC)-rich DNA; experiment: DNA binding affinity by ITC; conditions: read-out: KD (GC-rich DNA), one-site binding model, pH 7.4
[20] = test system: ctDNA; experiment: DNA binding affinity by isothermal titration calorimetry; parameters: species or system calf
[21] = Aqueous solubility; format: physicochemical
[22] = test system: calf thymus DNA (ctDNA); experiment: UV-vis absorption titration with DNA; format: binding; conditions: complex 30 µM, Tris-HCl pH 7.4
[23] = test system: NCI-H460 cells; experiment: Subcellular distribution of platinum content by ICP-MS; format: cell-based, human; conditions: 24 h treatment
[24] = Lipophilicity measurement; format: physicochemical; conditions: n-octanol / 0.9 % aqueous NaCl, 298 K
[25] = Particle size by nanoparticle tracking analysis; format: physicochemical
[26] = test system: different cancer cell lines; experiment: Anti-proliferative NBB assay, summary over several cancer cell lines; format: cell-based, human; conditions: for IC50: read-out: IC50 toward different cell lines, NCI-H460 lung, PLC liver and HCT116 colorectal carcinomas
[27] = test system: telomeric G-quadruplex (HTelo) DNA; experiment: UV-vis absorption titration with DNA; format: binding; conditions: at λmax of 345 nm
[28] = test system: NCI-H460 cells; experiment: Intracellular oxidant level; format: cell-based, human; conditions: 10 µM, 24 h
[29] = test system: NCI-H460 cells stably expressing mRFP-GFP-LC3; experiment: Live cell imaging of mRFP-GFP-tagged LC3; format: cell-based, human; conditions: 10 µM, 24 h

In the case of N.N.[Cl][Pt][Cl] [Cisplatin, reference compound], the IC50 [1] is reported as 19.7 ± 1.6 µM, the “γ-H2AX foci in nuclei” value [2] is reported as “even more markedly increased” and the IC50 [3] is reported as 6.9 ± 0.5 µM. The “late apoptosis (annexin V-positive and PI-positive)” value [4] was 87.2%, the “level of LC3-II” value [5] was “dose-dependent increase” and the IC50 [6] was 8.9 ± 0.7 µM. The “increase in G2/M populations” value ([7]; 24 h, versus vehicle) was 53.7%, the “decrease in red fluorescence of JC-1 (mitochondrial depolarization)” value [8] was 8.3% and the IC50 [9] was 30.8 ± 4.9 µM. For the same compound, the IC50 [10] was 9.1 ± 1.2 µM, the IC50 [11] was 5.1 ± 0.4 µM and the lysosomal integrity [12] was “negligible damage to the cellular lysosomes”.
With “[Pt(tpy)(C?CArOGlu)](CF3SO3) [Complex 1a]” the IC50 [1] was 23.8 ± 5.8 µM, the “γ-H2AX foci in nuclei” value [2] was “some significant fluorescent γ-H2AX foci” and the “fold higher intracellular Pt level than 1b” value ([13]; 10 µM, after 24 h) was “ca. 3.2 fold”. For the same compound, the “fold higher intracellular Pt level than 1c” value ([13]; 10 µM, after 24 h) was ~8 fold, the “fold higher intracellular Pt level than 1d” value ([13]; 10 µM, after 24 h) was ~1.6 fold and the “decrease in Pt levels in cells” value ([13]; hypertonic sucrose (450 mM)) was 27.4%. For the same compound, the “decrease in Pt levels in cells” value ([13]; incubation at 4 °C) was 77.1%, the “reduction in the cellular Pt level (upper figure)” value ([13]; low temperature (4 °C) or inhibition of endocytosis) was “up to 80%” and the “decrease in Pt levels in cells” value ([13]; nocodazole (50 µM)) was 41.9%. For the same compound, the IC50 [3] was 7.1 ± 0.3 µM, the “histopathology of major organs (heart, liver, spleen, lungs and kidneys)” value ([14]; 25 mg kg^−1 i.v., after 14 days, H&E) was “No obvious histopathological lesion” and the “plasma level of alanine aminotransferase (ALT)” value ([14]; 25 mg kg^−1 i.v., day 14) was “comparable to those in the vehicle control”. For the same compound, the “plasma level of creatinine (CREA)” value ([14]; 25 mg kg^−1 i.v., day 14) was “comparable to those in the vehicle control”, the “death or weight loss of mice” value ([14]; throughout the 14-day treatment period) was “None of the mice died or displayed any sign of weight loss” and the “necrotic cell death (annexin V-negative and PI-positive)” value [4] was 91%. For the same compound, the “level of LC3-II” value [5] was “increased levels”, the “fold higher binding affinity than 2 (CC mismatched DNA)” value ([15]; 1a versus 2) was 4.3 fold and the Kd ([15]; read-out: KD (CC mismatched DNA), ITC, one-site binding model, pH 7.4) was 19.6 µM. For the same compound, the IC50 [6] was 8.7 ± 0.2 µM, the “immunohistochemical staining for Ki-67 in tumor specimens” value [16] was “significant reduction” and the “increase in G0/G1 populations” value ([7]; 24 h, versus vehicle) was 9.3%. The “change in cell populations on prolonging treatment to 48 h” value ([7]; 48 h compared with 24 h) was “no significant increase in cell populations”, the “conversion of 1a into 1d” value ([17]; buffer control without β-glu, PBS pH 5.8, 24 h) was “ca. 2%” and the “conversion of 1a into 1d” value ([17]; β-glu 0.5 U mL^−1, PBS pH 5.8, 37 °C, 24 h) was “more than 70%”. The “fold higher Pt accumulation in NCI-H460 than in CCD-19Lu cells” value [18] was 1.9 fold, the “decrease in red fluorescence of JC-1 (mitochondrial depolarization)” value [8] was “ca. 21%” and the Kd [19] was 74.1 µM. The IC50 [9] was > 100 µM, the “fold lower KD than 2 (ctDNA)” value ([20]; 1a versus 2) was 27.5 fold and the Kd ([20]; read-out: KD (ctDNA), ITC, one-site binding model, pH 7.4) was 0.48 µM. For the same compound, the “solubility (water)” value [21] was 8600 µg/mL, the “bathochromic (red) shift of lowest-energy absorption band upon addition of ctDNA” value [22] was 42 nm and the “hypochromism upon addition of ctDNA” value ([22]; lowest-energy absorption band) was 16.8%. The “Pt content in cytosolic fraction” value [23] was 55%, the “Pt content in mitochondrial fraction” value [23] was 37% and the “Pt content in nuclear fraction” value [23] was 9%. For the same compound, the IC50 [10] was 17.2 ± 1.2 µM, the IC50 [11] was 7.5 ± 0.6 µM and the “lipophilicity (log P)” value [24] was −0.88. For the same compound, the average hydrodynamic diameter ([25]; RPMI 1640 cell culture medium containing 10% fetal bovine serum) was 87.3 ± 4.6 nm, the average hydrodynamic diameter ([25]; aqueous solution containing 1% DMSO, 100 µM) was 139.6 ± 2.5 nm and the “fold higher anti-proliferative activity than 1b” value ([26]; most of the cancer cell lines, 72 h) was 1.4- to 2.4 fold. For the same compound, the IC50 ([26]; 24 h post-treatment) was > 100 µM, the IC50 ([26]; after 48 h) was 54.6 to 74.5 µM and the lysosomal integrity [12] was “disruption of lysosomes”. The “hypochromism upon addition of HTelo DNA” value [27] was 19.6%, the “increment in DCF fluorescence intensity versus vehicle control” value [28] was ~1.2 fold and the “Pearson's colocalization coefficient of green and red LC3 puncta” value [29] was 0.64.
